In ChEMBL document CHEMBL1255355, “Characterization of a naturally occurring class D beta-lactamase from Achromobacter xylosoxidans” (Antimicrob Agents Chemother, 2008):
pKi: −log10 of the molar value. In brackets after ≈: the same amount, converted by molar mass. Activity calls are given as the source filed them. The rule behind the calls is not given here.

Key:
Escherichia coli [1] = assay: Antibacterial activity against Escherichia coli TOP10 in presence of 4 ug/ml clavulanic acid by agar dilution method; assay type: functional
Summary of the method: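 Agar dilution MICs of β-lactams, with clavulanic acid held at a fixed 4 μg/ml alongside each β-lactam. Results were interpreted against CLSI guidelines. Strains were routinely grown in Trypticase soy broth at 37°C. The E. coli TOP10 host was tested, including TOP10 carrying a pBK-CMV clone of the chromosomal A. xylosoxidans CIP69598 class D β-lactamase gene.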

[2] = system: Achromobacter xylosoxidans; assay: Ratio of Kcat to Km for Achromobacter xylosoxidans CIP69598 beta-lactamase OXA-114a expressed in Escherichia coli TOP10; design: unit not given here
Summary of the method: (§1)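 OXA-114a purified from E. coli TOP10(p6S3) grown overnight in TS broth with kanamycin 30 μg/ml and ampicillin 50 μg/ml, by sonication, spermine, Q-Sepharose (pH 8.8) and S-Sepharose (pH 6.5) steps. Initial hydrolysis rates read by UV spectrophotometry at 30°C in 100 mM Tris-H2SO4-300 mM K2SO4 pH 7.0 with 10 mM NaHCO3. kcat and Km are means of three independent experiments.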

[3] = system: Achromobacter xylosoxidans; assay: Antibacterial activity against Achromobacter xylosoxidans MER in presence of 4 ug/ml clavulanic acid by agar dilution method; assay type: functional
Summary of the method: (§2)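 MICs of β-lactams measured by agar dilution, with interpretation per CLSI guidelines. Combination tests used clavulanic acid or tazobactam at a fixed 4 μg/ml. Reference strain CIP69598 and clinical isolates MER, TB1, LOL and DUC, identified by API 32-GN. Cultures routinely grown in TS broth at 37°C.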

[4] = system: Achromobacter xylosoxidans; assay: Antibacterial activity against Achromobacter xylosoxidans LOL by agar dilution method; assay type: functional; summary of the method: as §2
[5] = system: Achromobacter xylosoxidans; assay: Antibacterial activity against Achromobacter xylosoxidans MER by agar dilution method; assay type: functional; summary of the method: as §2
Escherichia coli [6] = assay: microbe, parasite or virus in culture; assay type: functional; conditions: TOP10
[7] = system: Achromobacter xylosoxidans; assay: Antibacterial activity against Achromobacter xylosoxidans CIP69598 by agar dilution method; assay type: functional; summary of the method: as §2
Escherichia coli [8] = assay: Antibacterial activity against Escherichia coli TOP10 by agar dilution method; assay type: functional
Summary of the method: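 MIC determined by agar dilution; results interpreted per CLSI guidelines. E. coli TOP10 serves as the cloning host. Bacteria were routinely grown in Trypticase soy broth at 37°C.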

[9] = system: Achromobacter xylosoxidans; assay: Antibacterial activity against Achromobacter xylosoxidans LOL in presence of 4 ug/ml clavulanic acid by agar dilution method; assay type: functional; summary of the method: as §2
[10] = system: Achromobacter xylosoxidans; assay: Antibacterial activity against Achromobacter xylosoxidans CIP69598 in presence of 4 ug/ml clavulanic acid by agar dilution method; assay type: functional; summary of the method: as §2
[11] = system: Achromobacter xylosoxidans; assay: Antibacterial activity against Achromobacter xylosoxidans DUC by agar dilution method; assay type: functional; summary of the method: as §2
[12] = system: Achromobacter xylosoxidans; assay: Activity of Achromobacter xylosoxidans CIP69598 beta-lactamase OXA-114a expressed in Escherichia coli TOP10 assessed as compound hydrolysis; summary of the method: as §1
Escherichia coli [13] = assay: Antibacterial activity against Escherichia coli TOP10 harboring recombinant p6S3 expressing beta lactamase OXA-114a in presence of 4 ug/ml clavulanic acid by agar dilution method; assay type: functional
Summary of the method: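 Agar dilution MIC with clavulanic acid held at a fixed 4 μg/ml; interpreted per CLSI guidelines. Host E. coli TOP10 was electroporated with p6S3, a kanamycin-resistant pBK-CMV vector carrying a Sau3AI partial-digest fragment of A. xylosoxidans CIP69598 genomic DNA. Routine growth was in Trypticase soy broth at 37°C.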

[14] = system: Achromobacter xylosoxidans; assay: Antibacterial activity against Achromobacter xylosoxidans TB1 by agar dilution method; assay type: functional; summary of the method: as §2
[15] = system: Achromobacter xylosoxidans; assay: Antibacterial activity against Achromobacter xylosoxidans TB1 in presence of 4 ug/ml clavulanic acid by agar dilution method; assay type: functional; summary of the method: as §2
[16] = system: Achromobacter xylosoxidans; assay: Antibacterial activity against Achromobacter xylosoxidans DUC in presence of 4 ug/ml clavulanic acid by agar dilution method; assay type: functional; summary of the method: as §2
[17] = system: Achromobacter xylosoxidans; assay: Induction of Achromobacter xylosoxidans CIP69598 beta-lactamase OXA-114a expressed in Escherichia coli TOP10 assessed as imipenem hydrolysis
Summary of the method: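 Hydrolysis measured with 100 μM benzylpenicillin or imipenem as substrate. One unit hydrolyzes 1 μmol substrate/min. Protein measured against a bovine albumin standard.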

[18] = system: Achromobacter xylosoxidans; assay: Antibacterial activity against Achromobacter xylosoxidans DUC in presence of 4 ug/ml Tazobactam by agar dilution method; assay type: functional; summary of the method: as §2
[19] = Inhibition of Achromobacter xylosoxidans CIP69598 beta-lactamase OXA-114a expressed in Escherichia coli TOP10 assessed as reduction of benzyl-penicillin hydrolysis
Summary of the method: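 Ki obtained by competition with benzylpenicillin as reporter substrate. Purified enzyme, 30°C, 100 mM Tris-H2SO4-300 mM K2SO4 pH 7.0 with 10 mM NaHCO3. Initial rates read by UV spectrophotometry. Means of three independent experiments.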

Escherichia coli [20] = assay: Antibacterial activity against Escherichia coli TOP10 harboring recombinant p6S3 expressing beta lactamase OXA-114a in presence of 4 ug/ml Tazobactam by agar dilution method; assay type: functional
Summary of the method: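 MICs by agar dilution, with tazobactam held at a fixed 4 μg/ml and results read against CLSI guidelines. Strain is E. coli TOP10 carrying p6S3, a kanamycin-resistant pBK-CMV vector holding a partial Sau3AI fragment of A. xylosoxidans CIP69598 genomic DNA. It was selected on ticarcillin 50 mg/liter plus kanamycin 30 mg/liter. Cultures were routinely grown in TS broth at 37°C.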

[21] = system: Achromobacter xylosoxidans; assay: Antibacterial activity against Achromobacter xylosoxidans CIP69598 in presence of 4 ug/ml Tazobactam by agar dilution method; assay type: functional; summary of the method: as §2
Escherichia coli [22] = assay: Antibacterial activity against Escherichia coli TOP10 in presence of 4 ug/ml Tazobactam by agar dilution method; assay type: functional
Summary of the method: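 Plasmid-free E. coli TOP10 cloning host, tested by agar dilution MIC with tazobactam at a fixed 4 μg/ml and interpreted per CLSI guidelines. Cultures were routinely grown in Trypticase soy broth at 37°C.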

[23] = system: Achromobacter xylosoxidans; assay: Antibacterial activity against Achromobacter xylosoxidans MER in presence of 4 ug/ml Tazobactam by agar dilution method; assay type: functional; summary of the method: as §2
[24] = system: Achromobacter xylosoxidans; assay: Antibacterial activity against Achromobacter xylosoxidans TB1 in presence of 4 ug/ml Tazobactam by agar dilution method; assay type: functional; summary of the method: as §2
[25] = system: Achromobacter xylosoxidans; assay: Antibacterial activity against Achromobacter xylosoxidans LOL in presence of 4 ug/ml Tazobactam by agar dilution method; assay type: functional; summary of the method: as §2

| SMILES | MIC [4] [µg/mL] | MIC [5] [µg/mL] | MIC (Escherichia coli [6]) [µg/mL] | MIC [7] [µg/mL] | MIC (Escherichia coli [8]) [µg/mL] | MIC [11] [µg/mL] | kcat [12] [s⁻¹] | MIC [14] [µg/mL] | also measured |
| --- | --- | --- | --- | --- | --- | --- | --- | --- | --- |
| CC1(C)S[C@@H]2[C@H](NC(=O)[C@H](C(=O)O)c3ccsc3)C(=O)N2[C@H]1C(=O)O [TICARCILLIN] | > 64 | 1 (≈ 2.6 µM) | 4 (≈ 10.4 µM) | 4 (≈ 10.4 µM) | 2 (≈ 5.2 µM) | 1 (≈ 2.6 µM) | 0.1 | 1 (≈ 2.6 µM) | MIC (Escherichia coli [1]): 2 µg/mL; Ratio [2]: 2.5; MIC [3]: 1 µg/mL; MIC [9]: > 64 µg/mL; MIC [10]: 4 µg/mL; Km [12]: 40 µM; MIC (Escherichia coli [13]): 4 µg/mL; MIC [15]: 1 µg/mL; MIC [16]: 1 µg/mL |
| CC(C)(O/N=C(\C(=O)N[C@@H]1C(=O)N2C(C(=O)[O-])=C(C[n+]3ccccc3)CS[C@H]12)c1csc(N)n1)C(=O)O [CEFTAZIDIME] | 4 (≈ 7.32 µM) | 16 (≈ 29.3 µM) | 0.06 (≈ 0.11 µM) | 4 (≈ 7.32 µM) | 0.06 (≈ 0.11 µM) | 8 (≈ 14.6 µM) | < 0.01 | 4 (≈ 7.32 µM) |  |
| CC1(C)S[C@@H]2[C@H](NC(=O)[C@H](N)c3ccc(O)cc3)C(=O)N2[C@H]1C(=O)O [AMOXICILLIN] | > 64 | 2 (≈ 5.47 µM) | 16 (≈ 43.8 µM) | 16 (≈ 43.8 µM) | 2 (≈ 5.47 µM) | 1 (≈ 2.74 µM) |  | 8 (≈ 21.9 µM) | MIC (Escherichia coli [1]): 2 µg/mL; MIC [3]: 1 µg/mL; MIC [9]: 8 µg/mL; MIC [10]: 4 µg/mL; MIC (Escherichia coli [13]): 16 µg/mL; MIC [15]: 8 µg/mL; MIC [16]: 1 µg/mL |
| CO[C@@]1(NC(=O)Cc2cccs2)C(=O)N2C(C(=O)O)=C(COC(N)=O)CS[C@@H]21 [CEFOXITIN] | > 64 | > 64 | 4 (≈ 9.36 µM) | > 64 | 4 (≈ 9.36 µM) | > 64 | < 0.01 | > 64 | Activity [17]: inactive |
| Cc1onc(-c2ccccc2)c1C(=O)N[C@@H]1C(=O)N2[C@@H]1SC(C)(C)[C@@H]2C(=O)O |  |  |  |  |  |  | < 0.01 |  |  |
| C[C@H]1[C@H](NC(=O)/C(=N\OC(C)(C)C(=O)O)c2csc(N)n2)C(=O)N1S(=O)(=O)O [AZTREONAM] | > 64 | > 64 |  | > 64 |  | > 64 |  | > 64 |  |
| CC(=O)OCC1=C(C(=O)O)N2C(=O)[C@@H](NC(=O)Cc3cccs3)[C@H]2SC1 [CEPHALOTHIN] | > 64 | 32 (≈ 80.7 µM) | 8 (≈ 20.2 µM) | > 64 | 2 (≈ 5.04 µM) | 32 (≈ 80.7 µM) | 0.5 | 32 (≈ 80.7 µM) | Ratio [2]: 30; Km [12]: 15 µM |
| CO/N=C(\C(=O)N[C@@H]1C(=O)N2C(C(=O)[O-])=C(C[N+]3(C)CCCC3)CS[C@H]12)c1csc(N)n1 | > 64 | > 64 | 0.12 (≈ 0.25 µM) | 64 (≈ 133 µM) |  | > 64 |  | > 64 |  |
| CCN1CCN(C(=O)N[C@@H](C(=O)N[C@@H]2C(=O)N3[C@@H]2SC(C)(C)[C@@H]3C(=O)O)c2ccccc2)C(=O)C1=O [PIPERACILLIN] | 4 (≈ 7.73 µM) | 1 (≈ 1.93 µM) | 4 (≈ 7.73 µM) | 1 (≈ 1.93 µM) | 1 (≈ 1.93 µM) | 1 (≈ 1.93 µM) | 0.5 | 2 (≈ 3.86 µM) | Ratio [2]: 100; MIC [18]: 0.5 µg/mL; pKi [19]: 6.00; MIC (Escherichia coli [20]): 4 µg/mL; MIC [21]: 0.5 µg/mL; MIC (Escherichia coli [22]): 1 µg/mL; MIC [23]: 0.5 µg/mL; MIC [24]: 1 µg/mL; MIC [25]: 4 µg/mL |
| CO/N=C(\C(=O)N[C@@H]1C(=O)N2C(C(=O)O)=C(COC(N)=O)CS[C@H]12)c1ccco1 [CEFUROXIME] | > 64 | > 64 | 4 (≈ 9.43 µM) | > 64 | 2 (≈ 4.71 µM) | > 64 |  | > 64 |  |
| C[C@@H](O)[C@H]1C(=O)N2C(C(=O)O)=C(SCCNC=N)C[C@H]12 [IMIPENEM ANHYDROUS] | 4 (≈ 13.4 µM) | 1 (≈ 3.34 µM) |  | 4 (≈ 13.4 µM) |  | 1 (≈ 3.34 µM) | > 0.1 | 1 (≈ 3.34 µM) | Activity [17]: inactive; Km [12]: > 2000 µM |
| CO/N=C(\C(=O)N[C@@H]1C(=O)N2C(C(=O)O)=C(COC(C)=O)CS[C@H]12)c1csc(N)n1 [CEFOTAXIME] | > 64 | > 64 | 0.25 (≈ 0.549 µM) | > 64 | 0.12 (≈ 0.263 µM) | > 64 | < 0.01 | > 64 |  |
| CC1(C)S[C@@H]2[C@H](NC(=O)Cc3ccccc3)C(=O)N2[C@H]1C(=O)O |  |  |  |  |  |  | 0.1 |  | Ratio [2]: 10; Km [12]: 10 µM |
| CO[C@@]1(NC(=O)C(C(=O)O)c2ccc(O)cc2)C(=O)N2C(C(=O)O)=C(CSc3nnnn3C)CO[C@@H]21 (stereo not given in full) [MOXALACTAM] | 1 (≈ 1.92 µM) | 2 (≈ 3.84 µM) | 1 (≈ 1.92 µM) | 2 (≈ 3.84 µM) | 1 (≈ 1.92 µM) | 2 (≈ 3.84 µM) |  | 2 (≈ 3.84 µM) |  |
